The values below come from ChEMBL document CHEMBL4152343, “Design, Synthesis, and Pharmacological Evaluation of Second-Generation Tetrahydroisoquinoline-Based CXCR4 Antagonists with Favorable ADME Properties” (J Med Chem, 2018).

Series [1] can be described thus: Metabolic stability in human liver microsomes assessed as parent compound remaining after 10 mins by LC-MS/MS analysis. In kind it is ADME, microsome. The following applies: read-out: Stability. An outline of the steps:
(§1)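 Compound depletion measured by LC/MS/MS after 10 min at 37 °C in liver microsome preparations (CYP450 and other NADP-dependent enzymes). Values are % of compound remaining; duplicates in a single experiment.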
Background: Liver microsomes are a subcellular fraction often used to study metabolism.

In another series the target is Cytochrome P450 3A4 (Homo sapiens, UniProt P08684). Description: Inhibition of human CYP3A4. Format: ADME.
Sequence of Cytochrome P450 3A4 (P08684 whole entry): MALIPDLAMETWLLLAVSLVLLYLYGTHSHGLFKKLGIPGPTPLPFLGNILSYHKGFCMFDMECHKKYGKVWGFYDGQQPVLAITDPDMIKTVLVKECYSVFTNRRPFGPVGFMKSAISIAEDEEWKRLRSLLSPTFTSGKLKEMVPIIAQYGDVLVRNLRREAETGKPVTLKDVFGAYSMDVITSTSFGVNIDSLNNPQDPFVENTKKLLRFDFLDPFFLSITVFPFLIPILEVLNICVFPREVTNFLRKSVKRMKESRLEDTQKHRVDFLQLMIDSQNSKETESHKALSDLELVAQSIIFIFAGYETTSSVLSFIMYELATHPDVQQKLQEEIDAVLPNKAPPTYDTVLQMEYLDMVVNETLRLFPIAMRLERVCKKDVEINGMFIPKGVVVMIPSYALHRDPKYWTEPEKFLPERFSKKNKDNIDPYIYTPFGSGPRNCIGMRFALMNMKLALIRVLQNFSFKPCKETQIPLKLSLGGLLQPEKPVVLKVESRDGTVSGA
Series [2] can be described thus: Metabolic stability in mouse liver microsomes assessed as parent compound remaining after 10 mins by LC-MS/MS analysis. In kind it is ADME, microsome. To be noted: read-out: Stability. An outline of the steps:
as §1

Series [3] has as its target T1, C-X-C chemokine receptor type 4 (Homo sapiens, UniProt P61073). Description: Antagonist activity at CXCR4 in human CCRF-CEM cells assessed as inhibition of SDF-1alpha-induced calcium release preincubated for 25 mins followed by SDF-1alpha stimulation and measured for 90 secs by calcium flux assay. Format: functional, cell-based.
Series [4] has as its target T1, C-X-C chemokine receptor type 4. Description: Agonist activity at CXCR4 in human CCRF-CEM cells assessed as induction of calcium release incubated for 25 mins by calcium flux assay. In kind it is functional, cell-based. An outline of the steps: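 CCRF-CEM T lymphoblasts (endogenous CXCR4) in HBSS/20 mM HEPES/0.1% fatty-acid-free BSA, 40,000 cells/well, dye-loaded 30 min at 37°C, then 15 min at room temperature. Compounds added at final 25,000–0.423 nM (0.5% DMSO) and calcium flux read by FDSS for 90 s.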

The nature of series [5]: Permeability of compound at pH 5.5 by PAMPA. Format: ADME. To be noted: read-out: permeability. The gist of the method:
(§2)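 Compound from 10 mM DMSO stock diluted 1:100 to 100 µM (1% DMSO) in pH 7.4 or pH 5.5 donor buffer, then filtered. Lipid-coated filter membrane with pH 7.4 acceptor buffer; incubated 4 h at room temperature. UV plate reading gives Pc. Duplicates in two independent experiments unless noted.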
Background: PAMPA measures passive passage across an artificial lipid membrane.

For the next series, the target named is Cytochrome P450 2D6 (Homo sapiens, UniProt P10635). The series is described as follows: Inhibition of recombinant human CYP2D6 expressed in insect cells microsomes using AMMC as substrate preincubated for 30 mins followed by NADP addition and measured after 45 mins by fluorescence analysis. Format: ADME.
Sequence of Cytochrome P450 2D6 (P10635 whole entry): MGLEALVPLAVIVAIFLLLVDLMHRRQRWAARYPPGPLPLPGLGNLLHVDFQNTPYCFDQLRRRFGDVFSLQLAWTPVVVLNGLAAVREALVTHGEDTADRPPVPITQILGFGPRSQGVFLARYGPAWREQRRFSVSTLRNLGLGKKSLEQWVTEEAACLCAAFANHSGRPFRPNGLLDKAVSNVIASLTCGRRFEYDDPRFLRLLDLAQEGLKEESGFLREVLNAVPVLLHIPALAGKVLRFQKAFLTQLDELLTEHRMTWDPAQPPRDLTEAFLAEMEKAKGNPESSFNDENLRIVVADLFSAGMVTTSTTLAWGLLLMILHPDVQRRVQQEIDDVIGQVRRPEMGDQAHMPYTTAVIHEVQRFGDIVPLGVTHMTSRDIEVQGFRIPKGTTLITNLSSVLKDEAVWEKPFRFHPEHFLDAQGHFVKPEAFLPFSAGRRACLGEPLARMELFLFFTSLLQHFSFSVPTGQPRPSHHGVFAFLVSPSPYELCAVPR
The target of series [6] is Muscarinic acetylcholine receptor. The series is described as follows: Antagonist activity at mAChR in human CCRF-CEM cells assessed as inhibition of acetylcholine-induced calcium release preincubated for 25 mins followed by acetylcholine stimulation and measured for 90 secs by calcium flux assay. Format: functional, cell-based. An outline of the steps:
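Endogenous muscarinic receptors in CCRF-CEM cells (HBSS/HEPES/BSA buffer, 40,000 cells/well, dye-loaded 30 min at 37°C). Calcium flux recorded 90 s by FDSS. IC50 by 4-parameter logistic fit against an internal control compound; duplicate wells, single experiment.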
For orientation: Calcium assays in cells follow changes in intracellular calcium, usually with a dye or a luminescent sensor.

The target of series [7] is Voltage-gated inwardly rectifying potassium channel KCNH2 (Homo sapiens, UniProt Q12809). The series is described as follows: Displacement of [3H]astemizole from human ERG expressed in HEK cell membranes. An outline of the steps:
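Binding assay measuring [3H]astemizole displacement in HEK membranes overexpressing hKv11.1.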

Series [8] concerns the target Voltage-gated L-type calcium channel (Homo sapiens, UniProt Q13936+Q13698+Q01668+O60840). The series is described as follows: Antagonist activity at L-type calcium channel (unknown origin). In kind it is protein assay.
The nature of series [9]: Permeability of compound at pH 7.4 by PAMPA. Format: ADME. To be noted: read-out: permeability. The gist of the method: as §2
Another series is filed under the species Homo sapiens. Description: Selectivity index, ratio of IC50 for antagonist activity at mAChR in human CCRF-CEM cells to IC50 for antagonist activity at CXCR4 in human CCRF-CEM cells. Format: cell-based.

For orientation: IC50 means the point on the concentration scale where inhibition reaches its midpoint. As usually defined, the EC50 is the concentration needed to bring the measured effect to its halfway point.

T1 sequence (P61073 whole entry): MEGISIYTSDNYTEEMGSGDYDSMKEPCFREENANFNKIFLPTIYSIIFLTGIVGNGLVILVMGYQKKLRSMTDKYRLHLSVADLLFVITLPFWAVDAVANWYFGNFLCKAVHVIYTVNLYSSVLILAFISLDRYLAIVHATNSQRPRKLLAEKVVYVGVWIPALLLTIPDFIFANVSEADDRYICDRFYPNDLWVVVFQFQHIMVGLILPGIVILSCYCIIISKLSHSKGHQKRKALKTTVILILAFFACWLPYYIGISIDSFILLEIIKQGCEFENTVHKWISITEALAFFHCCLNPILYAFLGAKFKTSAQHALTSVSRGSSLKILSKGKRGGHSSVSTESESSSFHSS
Sequence of Voltage-gated inwardly rectifying potassium channel KCNH2 (Q12809 whole entry): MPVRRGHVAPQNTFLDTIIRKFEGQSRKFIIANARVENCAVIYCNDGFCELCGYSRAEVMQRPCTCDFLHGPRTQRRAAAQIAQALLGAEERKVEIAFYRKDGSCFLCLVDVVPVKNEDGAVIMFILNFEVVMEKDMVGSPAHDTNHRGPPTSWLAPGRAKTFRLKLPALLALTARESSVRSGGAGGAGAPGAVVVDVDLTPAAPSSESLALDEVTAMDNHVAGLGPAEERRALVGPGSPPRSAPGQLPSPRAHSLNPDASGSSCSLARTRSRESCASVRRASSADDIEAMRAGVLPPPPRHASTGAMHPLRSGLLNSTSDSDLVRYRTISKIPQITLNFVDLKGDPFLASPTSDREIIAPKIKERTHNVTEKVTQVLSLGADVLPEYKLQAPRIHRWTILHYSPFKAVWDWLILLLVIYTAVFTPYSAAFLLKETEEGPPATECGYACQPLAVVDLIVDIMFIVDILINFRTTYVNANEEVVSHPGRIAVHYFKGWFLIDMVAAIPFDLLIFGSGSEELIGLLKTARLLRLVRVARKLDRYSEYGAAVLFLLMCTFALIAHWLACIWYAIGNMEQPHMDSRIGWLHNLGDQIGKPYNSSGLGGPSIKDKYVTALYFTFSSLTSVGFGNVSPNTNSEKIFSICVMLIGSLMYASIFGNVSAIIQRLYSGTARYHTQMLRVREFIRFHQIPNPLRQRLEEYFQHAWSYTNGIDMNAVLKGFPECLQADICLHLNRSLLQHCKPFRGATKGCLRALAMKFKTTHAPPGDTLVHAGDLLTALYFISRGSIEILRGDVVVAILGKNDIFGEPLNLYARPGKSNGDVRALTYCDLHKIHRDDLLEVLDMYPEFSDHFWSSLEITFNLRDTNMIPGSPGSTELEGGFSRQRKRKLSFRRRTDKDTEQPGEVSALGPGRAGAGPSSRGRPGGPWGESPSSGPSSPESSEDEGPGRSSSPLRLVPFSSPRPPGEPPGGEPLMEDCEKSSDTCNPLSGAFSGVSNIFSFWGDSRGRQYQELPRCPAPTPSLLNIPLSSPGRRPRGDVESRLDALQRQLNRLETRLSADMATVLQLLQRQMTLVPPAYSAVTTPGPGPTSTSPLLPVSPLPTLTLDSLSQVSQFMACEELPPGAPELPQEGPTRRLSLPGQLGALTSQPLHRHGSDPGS

For the compound `CN(C[C@H]1Cc2c(cccc2N2CCN(c3ncccn3)CC2)CN1)[C@H]1CCCc2cccnc21`, the figures for the remaining at 10 min in series [1] and in series [2] were 35.5% and 35.1%, respectively. The IC50 against Cytochrome P450 3A4 was 3.35 µM; in series [3], 0.0307 µM; at Cytochrome P450 2D6 it was 0.508 µM; in series [6], 0.887 µM. Moreover, in series [4], the EC50 was over 30 µM. The Papp in [5] amounted to 36 ×10⁻⁶ cm/s.

For the compound `CN(C[C@H]1Cc2c(cccc2N2CCNCC2)CN1)[C@H]1CCCc2cccnc21`, the values for the remaining at 10 min in series [1] and in series [2] were 99.7% and 19.9%, respectively. Also, the IC50 at Cytochrome P450 3A4 is over 20 µM; in series [3], 0.00608 µM; on Cytochrome P450 2D6 it was over 20 µM; in [7] it was 20.3 µM; in series [6], 7.18 µM; in [8], over 80 µM. Besides, the EC50 in series [4] is over 30 µM.

In the case of `CN(C[C@H]1Cc2c(cccc2N2CCN3CCC[C@@H]3C2)CN1)[C@H]1CCCc2cccnc21`, the remaining at 10 min in [1] was 52.2%; in series [2], 36.7%. In addition, the IC50 at Cytochrome P450 3A4 is over 20 µM; in series [3], 0.00359 µM; on Cytochrome P450 2D6 it was over 20 µM; in series [6], 26.1 µM. Also, in series [9], the Papp turned out to be 74 ×10⁻⁶ cm/s. Moreover, the EC50 in series [4] was over 30 µM. The Ratio IC50 in the series filed under Homo sapiens is over 5000.

Regarding `COCCN(C[C@H]1Cc2c(cccc2N2CCNCC2)CN1)[C@H]1CCCc2cccnc21`, the remaining at 10 min in series [1] was 90.3%; in series [2] it was 83.7%. Moreover, the IC50 at Cytochrome P450 3A4 is over 20 µM; in series [3] it was 0.154 µM; at Cytochrome P450 2D6, 14.2 µM; in series [6] it was 5.6 µM. Also, the Papp in [9] was 0.1 ×10⁻⁶ cm/s. In series [4], the EC50 was over 30 µM.

In the case of `CC(C)N1CCN(c2cccc3c2C[C@H](CN(C)[C@H]2CCCc4cccnc42)NC3)CC1`, the remaining at 10 min in series [1] was 56.6%; in series [2] it was 15.1%. Moreover, the IC50 is over 20 µM at Cytochrome P450 3A4, 0.0169 µM in series [3], 8.13 µM at Cytochrome P450 2D6 and over 16.7 µM in [6]. In addition, in [9], the Papp is 14.3 ×10⁻⁶ cm/s. The EC50 in series [4] was over 30 µM.

On to `CN1CCN(c2cccc3c2C[C@H](CN(C)[C@H]2CCCc4cccnc42)N(C)C3)CC1`, for which the remaining at 10 min came to 83.3% in [1] and 41.7% in series [2]. In addition, the IC50 on Cytochrome P450 3A4 was over 20 µM; in series [3], 0.171 µM; at Cytochrome P450 2D6 it was over 20 µM; in series [6], over 16.7 µM. For the same compound, the Papp in [9] is 36.4 ×10⁻⁶ cm/s. Besides, the EC50 in series [4] was over 30 µM.

With `C[C@@H]1CN(c2cccc3c2C[C@H](CN(C)[C@H]2CCCc4cccnc42)NC3)C[C@H](C)N1`, the remaining at 10 min in series [1] is 100%; in [2] it was 85.6%. The IC50 is over 20 µM at Cytochrome P450 3A4, 0.061 µM in series [3], over 20 µM on Cytochrome P450 2D6 and over 33.3 µM in series [6]. For the same compound, the Papp in series [9] worked out at 3.9 ×10⁻⁶ cm/s. Moreover, the EC50 in [4] is over 30 µM.

In the case of `CCN(C[C@H]1Cc2c(cccc2N2CCNCC2)CN1)[C@H]1CCCc2cccnc21`, the remaining at 10 min in series [1] is 79.1%; in series [2] it was 53.8%. Moreover, the IC50 against Cytochrome P450 3A4 is over 20 µM; in series [3], 0.0148 µM; on Cytochrome P450 2D6 it was over 20 µM; in series [6], 8.6 µM. Besides, the Papp in [9] is 7.5 ×10⁻⁶ cm/s. Moreover, in series [4], the EC50 is over 30 µM.

For the compound `CCN1CCN(c2cccc3c2C[C@H](CN(C)[C@H]2CCCc4cccnc42)NC3)CC1`, the figures for the remaining at 10 min in series [1] and in series [2] were 0% and 18.8%, respectively. Moreover, the concentration for half-maximal inhibition (IC50) against Cytochrome P450 3A4 is over 20 µM; in series [3], 0.0138 µM; at Cytochrome P450 2D6 it was over 20 µM; in [6], over 33.3 µM. Besides, the Papp in series [9] is 20.5 ×10⁻⁶ cm/s. Besides, the EC50 in series [4] is over 30 µM.

As for `CN(C[C@H]1Cc2c(cccc2N2CCN(Cc3ccccn3)CC2)CN1)[C@H]1CCCc2cccnc21`, the remaining at 10 min in [1] is 4.2%; in series [2], 40.4%. The IC50 was found to be 6.79 µM on Cytochrome P450 3A4, 0.00447 µM in series [3], 11 µM at Cytochrome P450 2D6 and 10.8 µM in series [6]. In addition, the EC50 in series [4] was over 30 µM. The Papp in [5] worked out at 8.2 ×10⁻⁶ cm/s.

Regarding `CN(C[C@@H]1Cc2c(cccc2N2CCNCC2)CN1)[C@H]1CCCc2cccnc21`, the remaining at 10 min in series [1] was determined as 94.2%; in series [2] it was 54.6%. The IC50 was over 20 µM at Cytochrome P450 3A4, 0.313 µM in series [3], over 20 µM at Cytochrome P450 2D6 and 2.1 µM in series [6]. In addition, the Papp in series [9] was found to be 0.4 ×10⁻⁶ cm/s. Moreover, the EC50 in series [4] is over 30 µM.

Consider `CCCN(C[C@H]1Cc2c(cccc2N2CCNCC2)CN1)[C@H]1CCCc2cccnc21`, for which the remaining at 10 min in series [1] is 100%; in series [2] it was 87.4%. For the same compound, the IC50 is over 20 µM against Cytochrome P450 3A4, 0.0322 µM in series [3], 12 µM on Cytochrome P450 2D6 and 3.16 µM in series [6]. For the same compound, the Papp in series [9] was 2.65 ×10⁻⁶ cm/s. Moreover, the EC50 in series [4] was over 30 µM.

For `CN(C[C@H]1Cc2c(cccc2N2CCN(c3ccccn3)CC2)CN1)[C@H]1CCCc2cccnc21`, the remaining at 10 min in series [1] amounted to 27.4%; in [2] it was 46.1%. The IC50 on Cytochrome P450 3A4 came to 3.16 µM; in [3] it was 0.0179 µM; on Cytochrome P450 2D6, 2.52 µM; in series [6] it was 1.98 µM. The EC50 in series [4] was over 30 µM. In addition, the Papp in [5] came out at 12.9 ×10⁻⁶ cm/s.
